From the M2OR odorant receptor database

Key:
Conditions in all cases: stereoisomer not certain
[1] = molecular target: T1, OR10S1 (Homo sapiens) (UniProt Q8NGN2)
T1 sequence (whole entry): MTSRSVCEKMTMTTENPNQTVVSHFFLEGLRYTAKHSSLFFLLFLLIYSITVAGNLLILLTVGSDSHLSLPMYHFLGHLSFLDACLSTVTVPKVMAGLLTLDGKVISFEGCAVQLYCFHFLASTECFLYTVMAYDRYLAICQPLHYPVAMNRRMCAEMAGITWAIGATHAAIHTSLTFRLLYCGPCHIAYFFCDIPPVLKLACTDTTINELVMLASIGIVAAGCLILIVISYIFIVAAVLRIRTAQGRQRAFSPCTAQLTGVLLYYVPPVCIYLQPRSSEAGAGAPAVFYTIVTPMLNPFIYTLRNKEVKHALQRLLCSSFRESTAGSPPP
Procedure, shortened: (§1)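 Each entry records the cell line, G-protein, co-transfected protein and tags used. Methods varied with the source, often transient luciferase assays in mammalian cell lines. A receptor–molecule pair is called responsive (active) if the original authors judged its signal statistically different from baseline and non-responsive (inactive) otherwise.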

[2] = molecular target: T2, OR10R2 (Homo sapiens) (UniProt Q8NGX6)
T2 sequence (whole entry): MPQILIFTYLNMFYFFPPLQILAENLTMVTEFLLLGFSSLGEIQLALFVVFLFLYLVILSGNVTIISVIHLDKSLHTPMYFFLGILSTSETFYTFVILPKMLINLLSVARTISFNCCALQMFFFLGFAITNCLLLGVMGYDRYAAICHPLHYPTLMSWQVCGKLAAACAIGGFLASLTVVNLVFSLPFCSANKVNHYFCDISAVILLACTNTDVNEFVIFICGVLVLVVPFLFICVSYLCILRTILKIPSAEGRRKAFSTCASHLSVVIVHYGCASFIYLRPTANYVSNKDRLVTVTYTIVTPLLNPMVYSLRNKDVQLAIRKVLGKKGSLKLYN
Procedure, shortened: as §1

[3] = molecular target: T3, OR10T2 (Homo sapiens) (UniProt Q8NGX3)
T3 sequence (whole entry): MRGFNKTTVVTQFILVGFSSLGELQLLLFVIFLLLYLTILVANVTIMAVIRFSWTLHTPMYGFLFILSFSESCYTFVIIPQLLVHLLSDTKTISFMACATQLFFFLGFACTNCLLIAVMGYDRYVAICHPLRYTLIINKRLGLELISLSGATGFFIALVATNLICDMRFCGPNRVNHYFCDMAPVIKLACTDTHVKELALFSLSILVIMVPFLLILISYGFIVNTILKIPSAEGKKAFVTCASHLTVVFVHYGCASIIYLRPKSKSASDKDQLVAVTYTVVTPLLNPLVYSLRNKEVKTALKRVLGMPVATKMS
Procedure, shortened: as §1

[4] = molecular target: T4, OR10V1 (Homo sapiens) (UniProt Q8NGI7)
T4 sequence (whole entry): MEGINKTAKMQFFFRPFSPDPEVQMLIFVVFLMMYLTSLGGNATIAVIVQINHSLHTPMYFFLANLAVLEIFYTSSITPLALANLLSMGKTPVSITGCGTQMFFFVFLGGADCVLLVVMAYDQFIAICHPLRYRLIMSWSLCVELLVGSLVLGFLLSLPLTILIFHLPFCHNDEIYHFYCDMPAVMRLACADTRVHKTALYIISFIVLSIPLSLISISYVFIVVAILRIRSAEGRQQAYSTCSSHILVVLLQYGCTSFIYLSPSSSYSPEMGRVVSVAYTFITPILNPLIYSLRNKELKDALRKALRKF
Procedure, shortened: as §1

[5] = molecular target: T5, OR10W1 (Homo sapiens) (UniProt Q8NGF6)
T5 sequence (whole entry): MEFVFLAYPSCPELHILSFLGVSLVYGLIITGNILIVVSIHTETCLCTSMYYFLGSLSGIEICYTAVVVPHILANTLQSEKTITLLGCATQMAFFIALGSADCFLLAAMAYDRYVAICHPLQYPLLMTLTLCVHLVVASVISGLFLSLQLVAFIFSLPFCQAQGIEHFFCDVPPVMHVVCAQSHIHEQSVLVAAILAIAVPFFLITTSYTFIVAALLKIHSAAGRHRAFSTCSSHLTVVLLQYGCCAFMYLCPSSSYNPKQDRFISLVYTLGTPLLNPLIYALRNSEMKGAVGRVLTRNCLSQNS
Procedure, shortened: as §1

[6] = molecular target: T6, OR10X1 (Homo sapiens) (UniProt Q8NGY0)
T6 sequence (whole entry): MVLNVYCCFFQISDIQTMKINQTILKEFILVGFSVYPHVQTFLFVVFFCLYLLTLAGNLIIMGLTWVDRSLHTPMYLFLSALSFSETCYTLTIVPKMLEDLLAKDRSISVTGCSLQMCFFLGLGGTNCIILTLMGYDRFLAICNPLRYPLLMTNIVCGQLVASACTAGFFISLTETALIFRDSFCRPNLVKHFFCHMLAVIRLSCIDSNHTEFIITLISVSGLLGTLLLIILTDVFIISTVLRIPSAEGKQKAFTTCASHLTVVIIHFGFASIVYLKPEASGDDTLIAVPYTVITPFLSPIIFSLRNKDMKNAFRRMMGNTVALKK
Procedure, shortened: as §1

[7] = molecular target: T7, OR10Z1 (Homo sapiens) (UniProt Q8NGY1)
T7 sequence (whole entry): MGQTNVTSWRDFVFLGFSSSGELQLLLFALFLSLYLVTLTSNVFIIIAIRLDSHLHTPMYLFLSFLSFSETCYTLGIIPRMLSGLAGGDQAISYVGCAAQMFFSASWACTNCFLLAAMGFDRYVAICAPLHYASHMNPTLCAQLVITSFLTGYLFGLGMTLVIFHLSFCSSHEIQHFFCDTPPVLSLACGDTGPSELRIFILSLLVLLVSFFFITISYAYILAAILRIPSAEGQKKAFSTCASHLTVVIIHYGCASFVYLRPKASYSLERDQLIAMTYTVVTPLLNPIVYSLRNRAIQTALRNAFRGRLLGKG
Procedure, shortened: as §1

[8] = molecular target: T8, OR11A1 (Homo sapiens) (UniProt Q9GZK7)
T8 sequence (whole entry): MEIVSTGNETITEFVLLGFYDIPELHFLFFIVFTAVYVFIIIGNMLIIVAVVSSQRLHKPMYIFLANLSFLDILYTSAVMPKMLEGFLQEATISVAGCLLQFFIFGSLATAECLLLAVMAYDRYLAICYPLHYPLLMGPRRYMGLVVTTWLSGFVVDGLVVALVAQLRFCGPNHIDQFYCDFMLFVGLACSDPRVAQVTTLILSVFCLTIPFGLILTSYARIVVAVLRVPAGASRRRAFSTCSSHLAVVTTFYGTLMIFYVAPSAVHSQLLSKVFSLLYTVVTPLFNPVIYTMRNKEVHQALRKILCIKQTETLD
Procedure, shortened: as §1

[9] = molecular target: T9, OR11G2 (Homo sapiens) (UniProt Q8NGC1)
T9 sequence (whole entry): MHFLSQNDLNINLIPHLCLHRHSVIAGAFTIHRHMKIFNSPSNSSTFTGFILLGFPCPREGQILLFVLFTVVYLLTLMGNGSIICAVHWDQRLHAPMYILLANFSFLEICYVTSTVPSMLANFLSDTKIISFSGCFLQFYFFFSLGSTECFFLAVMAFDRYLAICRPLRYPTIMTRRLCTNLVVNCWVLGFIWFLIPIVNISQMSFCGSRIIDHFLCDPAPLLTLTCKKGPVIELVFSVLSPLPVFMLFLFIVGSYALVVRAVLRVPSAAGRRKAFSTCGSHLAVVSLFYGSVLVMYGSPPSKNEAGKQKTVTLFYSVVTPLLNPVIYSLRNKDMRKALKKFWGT
Procedure, shortened: as §1

[10] = molecular target: T10, OR11H1 (Homo sapiens) (UniProt Q8NG94)
T10 sequence (whole entry): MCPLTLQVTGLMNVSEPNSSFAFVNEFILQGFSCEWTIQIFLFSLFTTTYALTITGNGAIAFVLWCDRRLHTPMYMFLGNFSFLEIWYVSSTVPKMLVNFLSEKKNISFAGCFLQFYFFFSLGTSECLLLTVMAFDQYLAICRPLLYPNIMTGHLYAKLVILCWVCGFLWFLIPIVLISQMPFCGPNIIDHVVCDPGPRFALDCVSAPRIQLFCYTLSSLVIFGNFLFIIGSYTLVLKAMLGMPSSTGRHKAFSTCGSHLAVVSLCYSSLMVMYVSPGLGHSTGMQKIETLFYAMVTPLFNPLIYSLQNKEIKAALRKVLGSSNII
Procedure, shortened: as §1

Measured: odorant receptor agonist call

Cc1cnc(C)cn1
inactive: [1]

CCCCCCCCCCCCCC(=O)OCC
inactive: [1]

CCCCCCCCCCCCCCCCCC(=O)OC
inactive: [1]

CCCCCC(S)C(C)CO (stereo not given)
inactive: all assays above

CC(CO)CS (stereo not given)
inactive: all assays above

CCCCC(S)C(C)CO (stereo not given)
inactive: all assays above

CCC1OC(C)=C(O)C1=O (stereo not given)
inactive: all assays above

CCC(C)CO (stereo not given)
inactive: [1]

Cc1cnc(C)c(C)n1
inactive: all assays above

CC1=C(O)C(=O)C(C)O1 (stereo not given)
inactive: all assays above

CCC1OC(=O)C(O)=C1C (stereo not given)
inactive: all assays above

CCCC(=O)CC
inactive: [1]

CCC(=O)O
inactive: [1]

CCCCCCCCCCCC(=O)O
inactive: [1]

CCCCCCCCCC(=O)OCC
inactive: [1]

CC1CCCCCCCCCCCCC(=O)C1 (stereo not given)
inactive: all assays above

CCCCCCCCCCCC(=O)OCC
inactive: [1]

CCC(S)C(C)CO (stereo not given)
inactive: all assays above

CC1=NC(C)C(C)S1 (stereo not given)
inactive: all assays above

CC1=C(O)C(=O)OC1C (stereo not given)
inactive: all assays above

CCCCOCC(C)O (stereo not given)
inactive: [1]

CC(=O)c1c(C)c([N+](=O)[O-])c(C(C)(C)C)c([N+](=O)[O-])c1C
inactive: all assays above

CCCCCCC=CCCC=O
inactive: all assays above

CCCC(S)CCOC(C)=O (stereo not given)
inactive: all assays above

CCCCCC(=O)C(C)C(C)=O (stereo not given)
inactive: all assays above
